Test results as given in paper PMC10842602 (Bioorganic & medicinal chemistry, 2023).

Molecular target: T1, WT human SLACK (Homo sapiens, UniProt Q5JUK3)
T1 sequence (Q5JUK3 1-1235 isoform Q5JUK3-3): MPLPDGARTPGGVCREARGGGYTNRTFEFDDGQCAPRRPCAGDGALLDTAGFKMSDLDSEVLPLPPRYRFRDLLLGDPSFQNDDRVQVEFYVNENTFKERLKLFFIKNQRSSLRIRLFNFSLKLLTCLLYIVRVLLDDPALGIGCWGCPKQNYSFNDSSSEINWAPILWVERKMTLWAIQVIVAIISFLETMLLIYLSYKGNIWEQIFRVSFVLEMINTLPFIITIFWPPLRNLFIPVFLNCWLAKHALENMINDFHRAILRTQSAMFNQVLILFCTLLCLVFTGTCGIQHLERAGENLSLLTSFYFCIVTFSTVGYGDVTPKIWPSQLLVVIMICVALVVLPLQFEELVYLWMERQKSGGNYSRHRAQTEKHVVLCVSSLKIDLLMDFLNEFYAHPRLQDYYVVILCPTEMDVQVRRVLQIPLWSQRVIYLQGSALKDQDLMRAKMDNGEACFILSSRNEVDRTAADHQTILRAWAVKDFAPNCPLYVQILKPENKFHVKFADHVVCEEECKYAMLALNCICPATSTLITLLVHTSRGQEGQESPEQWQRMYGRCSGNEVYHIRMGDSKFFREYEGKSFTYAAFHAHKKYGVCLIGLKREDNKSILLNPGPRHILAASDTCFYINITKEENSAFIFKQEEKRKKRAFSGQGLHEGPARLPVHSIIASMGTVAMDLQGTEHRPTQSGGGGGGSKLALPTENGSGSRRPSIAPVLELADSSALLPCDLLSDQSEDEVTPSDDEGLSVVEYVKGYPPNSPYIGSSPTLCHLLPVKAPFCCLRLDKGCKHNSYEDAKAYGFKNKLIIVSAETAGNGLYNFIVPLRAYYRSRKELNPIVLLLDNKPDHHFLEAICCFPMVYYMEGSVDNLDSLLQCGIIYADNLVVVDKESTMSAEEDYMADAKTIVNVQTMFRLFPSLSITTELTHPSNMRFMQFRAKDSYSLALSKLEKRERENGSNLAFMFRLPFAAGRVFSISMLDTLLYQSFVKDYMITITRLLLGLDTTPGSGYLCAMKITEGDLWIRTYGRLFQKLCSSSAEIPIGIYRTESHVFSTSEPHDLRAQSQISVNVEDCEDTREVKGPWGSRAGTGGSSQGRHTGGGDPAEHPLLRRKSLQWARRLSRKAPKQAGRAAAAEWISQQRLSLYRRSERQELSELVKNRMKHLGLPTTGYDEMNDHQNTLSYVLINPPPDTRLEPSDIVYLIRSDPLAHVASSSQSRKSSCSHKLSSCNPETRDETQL
Experiment: Tl+ flux assay in HEK-293 cells stably expressing WT human SLACK
Type: cell-based
Conditions: for IC50 / EC50: CRC; for Mode: Tl+ flux, HEK-293 cells expressing WT SLACK
Procedure, shortened: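 Stably transfected HEK-293 cells expressing wild-type human SLACK; thallium flux read-out. IC50 or EC50 taken from concentration-response curves, and each compound classed as inhibitor, activator or not active. Efficacy is the response amplitude at 30 μM test compound, as a percentage of the maximum response to a reference SLACK inhibitor (for inhibitors) or loxapine (for activators).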

[1] = IC50 for compounds of mode Inh (also cells printed Inactive)

Compound | IC50 / EC50 (EC50 for compounds of mode Act) | IC50 / EC50 [1] | Mode
O=S(=O)(c1ccccc1F)N1CC(c2nc(-c3ccsc3)no2)C1 [Compound 11, 5-(1-((2-Fluorophenyl)sulfonyl)azetidin-3-yl)-3-(thiophen-3-yl)-1,2,4-oxadiazole] | 4.8 µM | – | –
O=S(=O)(c1cccc(F)c1)N1CC(c2nc(-c3ccsc3)no2)C1 [Compound 12, 5-(1-((3-Fluorophenyl)sulfonyl)azetidin-3-yl)-3-(thiophen-3-yl)-1,2,4-oxadiazole] | >10 µM | – | –
O=S(=O)(c1ccc(F)cc1)N1CC(c2nc(-c3ccsc3)no2)C1 [Compound 13, 5-(1-((4-Fluorophenyl)sulfonyl)azetidin-3-yl)-3-(thiophen-3-yl)-1,2,4-oxadiazole] | – | Inactive | Inactive
O=S(=O)(c1ccccc1Cl)N1CC(c2nc(-c3ccsc3)no2)C1 [Compound 14, 5-(1-((2-Chlorophenyl)sulfonyl)azetidin-3-yl)-3-(thiophen-3-yl)-1,2,4-oxadiazole] | 7.5 µM | – | –
O=S(=O)(c1cccc(Cl)c1)N1CC(c2nc(-c3ccsc3)no2)C1 [Compound 15, 5-(1-((3-Chlorophenyl)sulfonyl)azetidin-3-yl)-3-(thiophen-3-yl)-1,2,4-oxadiazole] | – | Inactive | Inactive
O=S(=O)(c1ccc(Cl)cc1)N1CC(c2nc(-c3ccsc3)no2)C1 [Compound 16, 5-(1-((4-Chlorophenyl)sulfonyl)azetidin-3-yl)-3-(thiophen-3-yl)-1,2,4-oxadiazole] | – | Inactive | Inactive
O=S(=O)(c1ccccc1C(F)(F)F)N1CC(c2nc(-c3ccsc3)no2)C1 [Compound 17, 3-(Thiophen-3-yl)-5-(1-((2-(trifluoromethyl)phenyl)sulfonyl)azetidin-3-yl)-1,2,4-oxadiazole] | 6.0 µM | – | –
O=S(=O)(c1cccc(C(F)(F)F)c1)N1CC(c2nc(-c3ccsc3)no2)C1 [Compound 18, 3-(Thiophen-3-yl)-5-(1-((3-(trifluoromethyl)phenyl)sulfonyl)azetidin-3-yl)-1,2,4-oxadiazole] | 6.2 µM | – | –
O=S(=O)(c1ccc(C(F)(F)F)cc1)N1CC(c2nc(-c3ccsc3)no2)C1 [Compound 19, 3-(Thiophen-3-yl)-5-(1-((4-(trifluoromethyl)phenyl)sulfonyl)azetidin-3-yl)-1,2,4-oxadiazole] | – | Inactive | Inactive
Cc1cccc(S(=O)(=O)N2CC(c3nc(-c4ccsc4)no3)C2)c1 [Compound 21, 3-(Thiophen-3-yl)-5-(1-(m-tolylsulfonyl)azetidin-3-yl)-1,2,4-oxadiazole] | >10 µM | – | –
Cc1ccc(S(=O)(=O)N2CC(c3nc(-c4ccsc4)no3)C2)cc1 [Compound 22, 3-(Thiophen-3-yl)-5-(1-tosylazetidin-3-yl)-1,2,4-oxadiazole] | – | Inactive | Inactive
COc1cccc(S(=O)(=O)N2CC(c3nc(-c4ccsc4)no3)C2)c1 [Compound 24, 5-(1-((3-Methoxyphenyl)sulfonyl)azetidin-3-yl)-3-(thiophen-3-yl)-1,2,4-oxadiazole] | – | Inactive | Inactive
CCCCOc1ccccc1S(=O)(=O)N1CC(c2nc(-c3ccsc3)no2)C1 [Compound 28, 5-(1-((2-Butoxyphenyl)sulfonyl)azetidin-3-yl)-3-(thiophen-3-yl)-1,2,4-oxadiazole] | – | Inactive | Inactive
CCNc1ccccc1S(=O)(=O)N1CC(c2nc(-c3ccsc3)no2)C1 [Compound 29] | – | Inactive | Inactive
CCCc1ccccc1S(=O)(=O)N1CC(c2nc(-c3ccsc3)no2)C1 [Compound 30] | – | >10 µM | –
CCOc1ccccc1CN1CC(c2nc(-c3ccsc3)no2)C1 [Compound 31] | >10 µM | – | –
CCOc1ccccc1C(C)N1CC(c2nc(-c3ccsc3)no2)C1 (centres unmarked) [Compound 32] | >10 µM | – | –
CCOc1ccccc1C(=O)N1CC(c2nc(-c3ccsc3)no2)C1 [Compound 33] | >10 µM | – | –

Compound | IC50 / EC50 (EC50 for compounds of mode Act) | IC50 / EC50 [1] | Mode
CCOc1ccccc1CC(=O)N1CC(c2nc(-c3ccsc3)no2)C1 [Compound 34] | >10 µM | – | –
CCOc1ccccc1NC(=O)N1CC(c2nc(-c3ccsc3)no2)C1 [Compound 35] | >10 µM | – | –
CCOc1ccccc1OC(=O)N1CC(c2nc(-c3ccsc3)no2)C1 [Compound 36] | >10 µM | – | –
CCOc1ccccc1S(=O)(=O)N1CC(c2nc(-c3ccccc3)no2)C1 [Compound 40, 5-(1-((2-Ethoxyphenyl)sulfonyl)azetidin-3-yl)-3-phenyl-1,2,4-oxadiazole] | – | >10 µM | –
CCOc1ccccc1S(=O)(=O)N1CC(c2nc(-c3ccccc3F)no2)C1 [Compound 41, 5-(1-((2-Ethoxyphenyl)sulfonyl)azetidin-3-yl)-3-(2-fluorophenyl)-1,2,4-oxadiazole] | – | 7.9 µM | –
CCOc1ccccc1S(=O)(=O)N1CC(c2nc(-c3cccc(F)c3)no2)C1 [Compound 42, 5-(1-((2-Ethoxyphenyl)sulfonyl)azetidin-3-yl)-3-(3-fluorophenyl)-1,2,4-oxadiazole] | – | Inactive | Inactive
CCOc1ccccc1S(=O)(=O)N1CC(c2nc(-c3ccccc3Cl)no2)C1 [Compound 44, 3-(2-Chlorophenyl)-5-(1-((2-ethoxyphenyl)sulfonyl)azetidin-3-yl)-1,2,4-oxadiazole] | – | 8.0 µM | –
CCOc1ccccc1S(=O)(=O)N1CC(c2nc(-c3cccc(Cl)c3)no2)C1 [Compound 45, 3-(3-Chlorophenyl)-5-(1-((2-ethoxyphenyl)sulfonyl)azetidin-3-yl)-1,2,4-oxadiazole] | – | Inactive | Inactive
CCOc1ccccc1S(=O)(=O)N1CC(c2nc(-c3ccc(Cl)cc3)no2)C1 [Compound 46, 3-(4-Chlorophenyl)-5-(1-((2-ethoxyphenyl)sulfonyl)azetidin-3-yl)-1,2,4-oxadiazole] | – | 11 µM | –
CCOc1ccccc1S(=O)(=O)N1CC(c2nc(-c3ccccc3C(F)(F)F)no2)C1 [Compound 47, 5-(1-((2-Ethoxyphenyl)sulfonyl)azetidin-3-yl)-3-(2-(trifluoromethyl)phenyl)-1,2,4-oxadiazole] | 1.9 µM | – | –
CCOc1ccccc1S(=O)(=O)N1CC(c2nc(-c3cccc(C(F)(F)F)c3)no2)C1 [Compound 48, 5-(1-((2-Ethoxyphenyl)sulfonyl)azetidin-3-yl)-3-(3-(trifluoromethyl)phenyl)-1,2,4-oxadiazole] | – | 11 µM | –
CCOc1ccccc1S(=O)(=O)N1CC(c2nc(-c3ccccc3C)no2)C1 [Compound 50, 5-(1-((2-Ethoxyphenyl)sulfonyl)azetidin-3-yl)-3-(o-tolyl)-1,2,4-oxadiazole] | >10 µM | – | –
CCOc1ccccc1S(=O)(=O)N1CC(c2nc(-c3cccc(C)c3)no2)C1 [Compound 51, 5-(1-((2-Ethoxyphenyl)sulfonyl)azetidin-3-yl)-3-(m-tolyl)-1,2,4-oxadiazole] | – | >10 µM | –
CCOc1ccccc1S(=O)(=O)N1CC(c2nc(-c3ccc(C)cc3)no2)C1 [Compound 52, 5-(1-((2-Ethoxyphenyl)sulfonyl)azetidin-3-yl)-3-(p-tolyl)-1,2,4-oxadiazole] | – | Inactive | Inactive
CCOc1ccccc1S(=O)(=O)N1CC(c2nc(-c3ccccc3OC)no2)C1 [Compound 53, 5-(1-((2-Ethoxyphenyl)sulfonyl)azetidin-3-yl)-3-(2-methoxyphenyl)-1,2,4-oxadiazole] | >10 µM | – | –
CCOc1ccccc1S(=O)(=O)N1CC(c2nc(-c3cccc(OC)c3)no2)C1 [Compound 54, 5-(1-((2-Ethoxyphenyl)sulfonyl)azetidin-3-yl)-3-(3-methoxyphenyl)-1,2,4-oxadiazole] | >10 µM | – | –
CCOc1ccccc1S(=O)(=O)N1CC(c2nc(-c3nccs3)no2)C1 [Compound 61, 5-(1-((2-Ethoxyphenyl)sulfonyl)azetidin-3-yl)-3-(thiazol-2-yl)-1,2,4-oxadiazole] | – | Inactive | Inactive
